Laboratory results: ChEMBL document CHEMBL2346663 (J Med Chem, 2013)
pIC50, pKi: −log10 of the molar value.

Assays:
Myeloperoxidase [1] = biological target: T1, Myeloperoxidase (Homo sapiens, UniProt P05164); assay: Inhibition of human recombinant MPO-mediated LDL oxidation after 5 mins by ELISA; settings: for pIC50: read-out: IC50
T1 sequence (P05164 whole entry): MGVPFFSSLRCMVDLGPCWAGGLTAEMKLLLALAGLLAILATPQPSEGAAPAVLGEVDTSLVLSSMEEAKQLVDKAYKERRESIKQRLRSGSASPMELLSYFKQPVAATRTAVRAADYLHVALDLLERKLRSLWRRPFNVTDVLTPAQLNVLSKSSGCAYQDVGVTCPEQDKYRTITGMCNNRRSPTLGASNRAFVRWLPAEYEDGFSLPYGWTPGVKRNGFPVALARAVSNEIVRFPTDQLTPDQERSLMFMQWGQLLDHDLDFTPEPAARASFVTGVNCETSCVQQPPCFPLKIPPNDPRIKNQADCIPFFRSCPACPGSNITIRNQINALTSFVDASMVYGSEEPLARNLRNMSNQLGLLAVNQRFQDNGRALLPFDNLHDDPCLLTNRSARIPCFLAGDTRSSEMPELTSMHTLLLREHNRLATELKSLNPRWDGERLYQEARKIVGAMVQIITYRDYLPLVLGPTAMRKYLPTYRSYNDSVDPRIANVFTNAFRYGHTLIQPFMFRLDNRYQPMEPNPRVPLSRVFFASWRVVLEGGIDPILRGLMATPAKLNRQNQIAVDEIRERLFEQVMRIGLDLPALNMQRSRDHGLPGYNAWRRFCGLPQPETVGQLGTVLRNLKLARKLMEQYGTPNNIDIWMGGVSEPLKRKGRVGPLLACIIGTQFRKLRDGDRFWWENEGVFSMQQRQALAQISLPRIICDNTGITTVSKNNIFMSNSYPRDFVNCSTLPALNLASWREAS
Outline: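 Recombinant MPO (1 µg/mL) with human plasma LDL (1000 µg/mL; ultracentrifuged fraction 1.019–1.067 g/mL, desalted in PBS) in PBS pH 7.2 with 4 mM HCl and test compound at several concentrations. Reaction started with 100 µM H2O2 at 37 °C and stopped after 5 min on ice. Oxidized LDL read by ELISA: 200 ng/well LDL coated, Mab AG9 antibody, alkaline phosphatase anti-mouse IgG, p-nitrophenyl phosphate, A405 corrected at 655 nm.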

Myeloperoxidase [2] = biological target: T1, Myeloperoxidase; assay: Inhibition of human recombinant MPO-mediated taurine chlorination after 5 mins by microplate assay; assay type: single protein; settings: for pIC50: read-out: IC50
Outline: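 Recombinant MPO (40 nM) in 10 mM phosphate pH 7.4 with 300 mM NaCl and 15 mM taurine, inhibitor up to 20 µM, 37 °C. Started with H2O2 (100 µM), stopped after 5 min with catalase. Taurine chloramine measured with thionitrobenzoic acid at 412 nm. IC50 taken from the absorbance–concentration curve; no H2O2 set as 100% inhibition, no inhibitor as 0%.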

[3] = biological target: Sodium-dependent serotonin transporter (Homo sapiens, UniProt P31645); assay: Inhibition of serotonin reuptake at human SERT expressed in HEK293 cells coexpressing macrophage scavenger receptor; assay type: cell-based; settings: for Ki: hek293; for pKi: read-out: Ki
Sequence of Sodium-dependent serotonin transporter (P31645 whole entry): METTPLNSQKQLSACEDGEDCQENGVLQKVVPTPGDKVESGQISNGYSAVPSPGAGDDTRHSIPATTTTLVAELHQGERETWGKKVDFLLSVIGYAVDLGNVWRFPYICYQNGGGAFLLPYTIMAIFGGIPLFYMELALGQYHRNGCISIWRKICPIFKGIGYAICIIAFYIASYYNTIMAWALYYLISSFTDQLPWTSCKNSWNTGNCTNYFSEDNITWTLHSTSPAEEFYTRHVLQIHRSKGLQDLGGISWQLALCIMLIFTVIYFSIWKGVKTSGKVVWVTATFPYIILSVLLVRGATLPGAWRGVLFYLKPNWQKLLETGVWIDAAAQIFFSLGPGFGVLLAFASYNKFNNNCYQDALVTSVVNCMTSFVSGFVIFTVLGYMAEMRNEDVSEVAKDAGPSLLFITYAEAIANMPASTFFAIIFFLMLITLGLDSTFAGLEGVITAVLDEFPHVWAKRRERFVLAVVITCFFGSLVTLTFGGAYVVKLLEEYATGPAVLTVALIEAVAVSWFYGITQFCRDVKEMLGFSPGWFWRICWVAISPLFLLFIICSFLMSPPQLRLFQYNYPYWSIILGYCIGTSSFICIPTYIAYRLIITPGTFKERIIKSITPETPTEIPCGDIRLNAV
Outline: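 HEK-293 MSR cells grown in DMEM with 10% FCS, penicillin/streptomycin and 6 µg/mL Geneticin at 37 °C and 5% CO2. Cells transfected with a pcDNA3.1 human SERT plasmid and assayed for [3H]5-HT uptake.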

Homo sapiens = species on record: Homo sapiens; assay: Selectivity ratio of Ki for human SERT to IC50 for human recombinant MPO-mediated LDL oxidation
Outline: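 Ratio of two measured values. Recombinant human MPO (1 µg/mL) oxidised LDL (1000 µg/mL) in PBS pH 7.2 with 4 mM HCl and 100 µM H2O2 at 37 °C for 5 min. Oxidised LDL was detected by ELISA with Mab AG9 at 405 nm to give the IC50. hSERT was transiently expressed in HEK-293 MSR cells and assayed by [3H]5-HT uptake.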

Rattus norvegicus [4] = assay: Toxicity in Wistar Han rat at 1 to 10 mg/kg, ip; assay type: organism-based; design: dose 1-10 mg/kg, route intraperitoneal; settings: in vivo
Outline: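 Male Wistar Han rats (~285 g), 3 per group, received a single i.p. injection of 1 or 10 mg/kg in alcohol/water 1:3 (v/v), with vehicle controls. Physical and clinical signs were recorded daily for 4 days, followed by exsanguination and gross necropsy.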

Rattus norvegicus [5] = assay: Toxicity in Wistar Han rat assessed as macroscopic kidney lesions at 1 to 100 mg/kg, ip by necropsic analysis; assay type: organism-based; design: dose 1-100 mg/kg, route intraperitoneal; settings: in vivo
Outline: (§1)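 Male Wistar Han rats (~285 g), 3 per group, received a single i.p. dose of 1, 10 or 100 mg/kg in alcohol/water 1:3 (v/v), with vehicle controls. Clinical signs were recorded daily. After 4 days, rats were killed by exsanguination, and liver, kidney, heart and muscle were examined grossly at necropsy.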

Rattus norvegicus [6] = assay: Toxicity in Wistar Han rat assessed as occurrence of piloerection at 100 mg/kg, ip after 24 hrs; assay type: organism-based; design: dose 100 mg/kg, route intraperitoneal; settings: in vivo
Outline: (§2)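 Male Wistar Han rats (~285 g), 3 per group, given one i.p. dose in 2 ml alcohol/water 1:3 (v/v); vehicle-only controls. Doses were 10 or 100 mg/kg, or 1, 10 or 100 mg/kg, depending on the compound. Clinical signs recorded daily. Rats killed by exsanguination after 4 days, with gross organ examination at necropsy.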

Rattus norvegicus [7] = assay: Toxicity in Wistar Han rat assessed as prostarted posture at 100 mg/kg, ip after 24 hrs; assay type: organism-based; design: dose 100 mg/kg, route intraperitoneal; settings: in vivo; outline: as §2
Rattus norvegicus [8] = assay: Toxicity in Wistar Han rat assessed as macroscopic muscle lesions at 1 to 100 mg/kg, ip by necropsic analysis; assay type: organism-based, Muscle tissue; design: dose 1-100 mg/kg, route intraperitoneal; settings: in vivo; outline: as §1
Rattus norvegicus [9] = assay: Toxicity in Wistar Han rat assessed as macroscopic heart lesions at 1 to 100 mg/kg, ip by necropsic analysis; assay type: organism-based; design: dose 1-100 mg/kg, route intraperitoneal; settings: in vivo; outline: as §1
Rattus norvegicus [10] = assay: Toxicity in Wistar Han rat assessed as macroscopic liver lesions at 1 to 100 mg/kg, ip by necropsic analysis; assay type: organism-based; design: dose 1-100 mg/kg, route intraperitoneal; settings: in vivo; outline: as §1
Rattus norvegicus [11] = assay: Toxicity in Wistar Han rat assessed as mortality at 1 to 100 mg/kg, ip; assay type: organism-based; design: dose 1-100 mg/kg, route intraperitoneal; settings: in vivo
Rattus norvegicus [12] = assay: Toxicity in Wistar Han rat assessed as occurrence of piloerection at 100 mg/kg, ip after 48 hrs; assay type: organism-based; design: dose 100 mg/kg, route intraperitoneal; settings: in vivo; outline: as §2
Rattus norvegicus [13] = assay: Toxicity in Wistar Han rat assessed as occurrence of macroscopic liver lesions at 100 mg/kg, ip by necropsic analysis; assay type: organism-based; design: dose 100 mg/kg, route intraperitoneal; settings: in vivo; outline: as §2
Rattus norvegicus [14] = assay: Toxicity in Wistar Han rat assessed as mortality at 10 to 100 mg/kg, ip after 4 days; assay type: organism-based; design: dose 10-100 mg/kg, route intraperitoneal; settings: in vivo, 96 h
Rattus norvegicus [15] = assay: Toxicity in Wistar Han rat at 10 mg/kg, ip; assay type: organism-based; design: dose 10 mg/kg, route intraperitoneal; settings: in vivo; outline: as §2
Rattus norvegicus [16] = assay: Toxicity in Wistar Han rat assessed as paralysis of hind limbs at 100 mg/kg, ip after 48 hrs; assay type: organism-based, Hindlimb; design: dose 100 mg/kg, route intraperitoneal; settings: in vivo; outline: as §2

Row | Structure (SMILES) | pIC50 (Myeloperoxidase [1]) | pIC50 (Myeloperoxidase [2]) | Ratio (Homo sapiens) | pKi [3] | also measured
1 | CCCc1c[nH]c2ccc(F)cc12 | < 7.00 | < 7.00 |  |  | Ki [3]: Not Active
2 | N#CCCCc1c[nH]c2ccc(C(=O)O)cc12 |  |  |  |  | IC50 (Myeloperoxidase [1]): Not Active; IC50 (Myeloperoxidase [2]): Not Active; Ki [3]: Not Active
3 | NCCCCc1c[nH]c2ccc(C(=O)O)cc12 |  |  |  |  | IC50 (Myeloperoxidase [1]): Not Active; IC50 (Myeloperoxidase [2]): Not Active; Ki [3]: Not Active
4 | NCCCc1c[nH]c2ccc(C(=O)O)cc12 |  |  |  |  | IC50 (Myeloperoxidase [1]): Not Active; IC50 (Myeloperoxidase [2]): Not Active; Ki [3]: Not Active
5 | NC(=O)CCCCc1c[nH]c2ccc(F)cc12 | 7.37 | 7.41 |  |  | 
6 | NCCSCCc1c[nH]c2ccc(F)cc12 |  |  | 0.6 | 8.64 | 
7 | CCSCCCc1c[nH]c2ccc(F)cc12 | < 7.00 | < 7.00 |  |  | Ki [3]: Not Active
8 | NCCc1c[nH]c2c(F)cccc12 | 7.55 | 7.54 | 1 | 7.54 | 
9 | CCN(CCc1c[nH]c2ccc(F)cc12)S(C)(=O)=O |  |  | 12 |  | 
10 | N[C@@H](Cc1ccc(O)cc1)C(=O)O [TYROSINE] |  |  |  |  | IC50 (Myeloperoxidase [2]): Not Active
11 | NC(=O)CCCCc1c[nH]c2c(F)cccc12 | 7.36 | 7.47 |  |  | 
12 | NC(=O)CCc1c[nH]c2c(F)cccc12 | 7.19 | 6.57 |  |  | 
13 | Fc1ccc2[nH]cc(CCCNCc3ccccc3)c2c1 | 7.52 | 7.89 | 4.1 | 7.28 | 
14 | NCCc1c[nH]c2ccc(O)cc12 [SEROTONIN] |  |  |  |  | IC50 (Myeloperoxidase [2]): Not Active
15 | CCSCCc1c[nH]c2ccc(F)cc12 | < 7.00 | < 7.00 |  |  | Ki [3]: Not Active
16 | NCCSCCCc1c[nH]c2ccc(F)cc12 |  | 7.46 | 0.02 | 9.05 | 

Row | Structure (SMILES) | pIC50 (Myeloperoxidase [1]) | pIC50 (Myeloperoxidase [2]) | Ratio (Homo sapiens) | pKi [3] | also measured
17 | NC(=O)CCCc1c[nH]c2ccc(F)cc12 |  | 7.74 | 35 |  | Activity (Rattus norvegicus [4]): Non-toxic; Activity (Rattus norvegicus [5]): Non-toxic; Activity (Rattus norvegicus [6]): Toxic; Activity (Rattus norvegicus [7]): Toxic; Activity (Rattus norvegicus [8]): Non-toxic; Activity (Rattus norvegicus [9]): Non-toxic; Activity (Rattus norvegicus [10]): Non-toxic; Activity (Rattus norvegicus [11]): Non-toxic
18 | NC(=O)CCc1c[nH]c2ccc(F)cc12 | 7.47 | 6.88 |  |  | 
19 | OCCNCCCc1c[nH]c2ccc(F)cc12 | 7.37 | 8.00 | 6.2 | 7.21 | 
20 | CCNC(=O)CCCc1c[nH]c2ccc(F)cc12 | 6.61 | 6.74 |  |  | 
21 | NCCSCCc1c[nH]c2c(F)cccc12 |  |  | 8 | 7.62 | Activity (Rattus norvegicus [12]): Toxic; Activity (Rattus norvegicus [13]): Toxic; Activity (Rattus norvegicus [14]): Non-toxic; Activity (Rattus norvegicus [15]): Non-toxic; Activity (Rattus norvegicus [16]): Toxic
22 | NCCc1c[nH]c2ccccc12 [TRYPTAMINE] |  | 6.11 |  |  | 
23 | N#CCCCc1c[nH]c2ccc(F)cc12 | 7.14 | 7.20 | 2.9 | 6.74 | 
24 | Fc1ccc2[nH]cc(CCCN3CCN(c4ccccc4)CC3)c2c1 | 7.22 | 7.66 | 1.6 | 7.44 | 
25 | NCCCc1c[nH]c2c(F)cccc12 | 7.59 | 7.62 | 1 | 7.62 | 
26 | NCCCCc1c[nH]c2c(F)cccc12 |  |  | 1.3 | 8.10 | 
27 | OCCNCCc1c[nH]c2ccc(F)cc12 | 7.51 | 8.00 | 1 | 8.00 | 
28 | NCCSCCCc1c[nH]c2c(F)cccc12 | < 7.00 | < 7.00 |  | 6.27 | 
29 | CCN(CCCc1c[nH]c2ccc(F)cc12)S(C)(=O)=O |  | 7.43 | 0.3 | 7.92 | 
30 | N#CSCCCc1c[nH]c2ccc(F)cc12 |  |  | 42 |  | 
31 | NCC(N)CCc1c[nH]c2ccc(F)cc12 (stereo not given) | 7.59 | 7.22 | 0.2 | 7.92 | 
